Laboratory results published in paper PMC2646883 (Biochemistry, 2008).
Values joined by “and” are separate entries in the source; they are usually repeats but may differ in a detail not shown here. Identical values can stand only once. Like-named read-outs stand apart in the source and are kept apart here. Each block holds one molecule with its values, some of them ahead of it.

What was measured:
TfIMPDH [1] = target: T1, TfIMPDH (Tritrichomonas foetus, UniProt P50097); conditions: refs 14 and 23; cited from earlier work
T1 sequence (P50097 1-503): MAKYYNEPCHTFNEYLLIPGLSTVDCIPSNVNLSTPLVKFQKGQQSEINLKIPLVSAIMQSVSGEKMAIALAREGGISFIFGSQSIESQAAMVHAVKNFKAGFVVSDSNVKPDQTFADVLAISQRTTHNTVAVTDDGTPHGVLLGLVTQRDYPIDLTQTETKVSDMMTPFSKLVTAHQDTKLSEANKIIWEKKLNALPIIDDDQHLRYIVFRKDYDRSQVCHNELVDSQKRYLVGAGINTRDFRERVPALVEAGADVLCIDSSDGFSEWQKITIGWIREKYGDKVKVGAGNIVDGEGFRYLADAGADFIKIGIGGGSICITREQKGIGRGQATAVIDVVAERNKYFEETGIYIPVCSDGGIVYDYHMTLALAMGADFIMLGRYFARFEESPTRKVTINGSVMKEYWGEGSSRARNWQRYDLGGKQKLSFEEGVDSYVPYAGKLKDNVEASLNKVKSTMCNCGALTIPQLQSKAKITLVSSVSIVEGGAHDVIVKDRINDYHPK

CpIMPDH [2] = target: T2, CpIMPDH (Cryptosporidium parvum, UniProt Q8T6T2); test: Steady-state kinetics of CpIMPDH; type: biochemical; conditions: for D2Okcat (solvent deuterium isotope effect on kcat): dinucleotide varied, 500 μM IMP, H2O vs D2O
T2 sequence (Q8T6T2 1-400): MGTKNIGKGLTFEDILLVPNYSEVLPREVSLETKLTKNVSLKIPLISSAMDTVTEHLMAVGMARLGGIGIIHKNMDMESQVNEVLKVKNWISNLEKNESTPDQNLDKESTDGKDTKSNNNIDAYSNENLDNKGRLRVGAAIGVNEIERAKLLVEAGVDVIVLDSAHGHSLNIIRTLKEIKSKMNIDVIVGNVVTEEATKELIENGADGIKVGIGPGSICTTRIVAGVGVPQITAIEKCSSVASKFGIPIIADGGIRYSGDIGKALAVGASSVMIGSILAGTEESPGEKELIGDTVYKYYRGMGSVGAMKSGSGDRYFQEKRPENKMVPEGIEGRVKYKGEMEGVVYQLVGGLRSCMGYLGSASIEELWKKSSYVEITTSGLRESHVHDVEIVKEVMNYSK

CpIMPDH [3] = target: T2, CpIMPDH; test: Equilibrium dissociation constants by intrinsic protein fluorescence; type: binding; conditions: for Kd: free enzyme, 50 mM Tris-HCl, pH 8.0, 100 mM KCl, 1 mM DTT, 25 °C
CpIMPDH [4] = target: T2, CpIMPDH; test: XMP binding kinetics by stopped-flow protein fluorescence; conditions: 0.4 μM enzyme, 30 or 120 μM XMP, 25 °C
hIMPDH2 [5] = target: T3, hIMPDH2 (Homo sapiens, UniProt P12268); conditions: cited from earlier work
CpIMPDH [6] = target: T2, CpIMPDH; test: Pre-steady-state kinetics and global fits of the CpIMPDH reaction; type: biochemical
hIMPDH2 [7] = target: T3, hIMPDH2; test: Steady-state kinetics of hIMPDH2; type: biochemical; conditions: NAD^+ varied, 400 μM IMP, H2O vs D2O
Method in brief: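 Buffer was 50 mM Tris-HCl pH 8.0, 100 mM KCl, 1 mM DTT, made in H2O or D2O, with D2O meter readings adjusted by adding 0.4. Runs were at 25 °C. […] Steady-state parameters came from eq 2.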

TfIMPDH [8] = target: T1, TfIMPDH; test: Inhibition by ligands of the dinucleotide site, TfIMPDH; type: biochemical
hIMPDH2 [9] = target: T3, hIMPDH2; test: Pre-steady-state kinetics and global fits of the hIMPDH2 reaction; type: biochemical; conditions: for Kapp ([NAD^+] at 1/2 kmax) / kmax/Kapp / kmax: fluorescence; for kmax: NAD^+ varied, 4 μM enzyme
hIMPDH2 [10] = target: T3, hIMPDH2; conditions: cited from earlier work; remark: listed apart in the source
CpIMPDH [11] = target: T2, CpIMPDH; conditions: cited from earlier work
[12] = substrate: NC(=O)c1ccc[n+]([C@@H]2O[C@H](COP(=O)([O-])OP(=O)(O)OC[C@H]3O[C@@H](n4cnc5c(N)ncnc54)[C@H](O)[C@@H]3O)[C@@H](O)[C@H]2O)c1; test: Pre-steady-state kinetics and global fits of the CpIMPDH reaction; type: biochemical, Cryptosporidium parvum; conditions: other: calculated from global-fit rate constants (eq 12)

Kd (CpIMPDH [3]): 2.3 ± 0.2 µM | factor of greater affinity of NADH than NAD^+ (CpIMPDH [3]; ratio of Kd values): 6
Molecule: NC(=O)C1=CN([C@@H]2O[C@H](COP(=O)(O)OP(=O)(O)OC[C@H]3O[C@@H](n4cnc5c(N)ncnc54)[C@H](O)[C@@H]3O)[C@@H](O)[C@H]2O)C=CC1 [NADH, reduced nicotinamide adenine dinucleotide]

rate of XMP binding / release (too fast to measure) (CpIMPDH [4]): ≥ 200 s⁻¹ | Kd (CpIMPDH [3]; Kd): 5.6 ± 0.6 µM
Molecule: O=c1[nH]c(=O)c2ncn([C@@H]3O[C@H](COP(=O)(O)O)[C@@H](O)[C@H]3O)c2[nH]1 [XMP, xanthosine 5′-monophosphate]
Kd (hIMPDH2 [5]): 140 µM

Kd (CpIMPDH [6]; Kintr (intrinsic binding constant), NAD^+, derived from the global fits, Kc = 4): 300 µM | kmax/Kapp (CpIMPDH [6]; monitored by absorbance): 80000 M⁻¹ s⁻¹ | Kapp ([NAD^+] at 1/2 kmax) (CpIMPDH [6]; monitored by absorbance, 500 μM IMP): 510 ± 90 µM | kmax (maximal kobs of burst, kburst) (CpIMPDH [6]; monitored by absorbance, NAD^+ varied, 500 μM IMP): 41 ± 2 s⁻¹ | kmax/Kapp (CpIMPDH [6]; monitored by fluorescence): 56000 M⁻¹ s⁻¹ | Kapp ([NAD^+] at 1/2 kmax) (CpIMPDH [6]; monitored by fluorescence, 500 μM IMP): 290 ± 60 µM | kmax (maximal kobs of burst) (CpIMPDH [6]; monitored by fluorescence, NAD^+ varied, 500 μM IMP): 16 s⁻¹ and 16 ± 1 s⁻¹ | D2Okcat (solvent deuterium isotope effect on kcat) (hIMPDH2 [7]): 1.8 ± 0.1 | D2Okcat (solvent deuterium isotope effect on kcat) (CpIMPDH [2]): 2.6 and 2.6 ± 0.1 | Kd (TfIMPDH [8]): 70 µM | Kd (CpIMPDH [3]; Kd): 14 ± 1 µM | Kd (hIMPDH2 [9]; Kintr (intrinsic binding constant), NAD^+, derived from the global fits, Kc ≤0.2): 590 µM | Kapp ([NAD^+] at 1/2 kmax) (hIMPDH2 [9]; burst phase): 86 ± 5 µM | kmax/Kapp (hIMPDH2 [9]; burst phase): 140000 M⁻¹ s⁻¹ | kmax (hIMPDH2 [9]; burst phase): 12 ± 1 s⁻¹ | Kapp ([NAD^+] at 1/2 kmax) (hIMPDH2 [9]; lag phase): 68 ± 1 µM | kmax/Kapp (hIMPDH2 [9]; lag phase): 340000 M⁻¹ s⁻¹ | kmax (hIMPDH2 [9]; lag phase): 23 ± 1 s⁻¹
Molecule: NC(=O)c1ccc[n+]([C@@H]2O[C@H](COP(=O)([O-])OP(=O)(O)OC[C@H]3O[C@@H](n4cnc5c(N)ncnc54)[C@H](O)[C@@H]3O)[C@@H](O)[C@H]2O)c1 [NAD^+, nicotinamide adenine dinucleotide]
Kii (TfIMPDH [1]): 6.8 ± 1.8 mM | kcat (hIMPDH2 [10]; NAD^+ reaction, pH 8.0, 25 °C): 0.39 ± 0.01 ^c s^−1 | Km (hIMPDH2 [10]; read-out: KM dinucleotide): 6 ± 1 µM | k12/k11 = Kii (NAD^+ binding to E-XMP*) (hIMPDH2 [10]; value fixed for global fitting): 590 µM

Further lines, the molecule ahead of its results:

Molecule: NC(=O)c1csc([C@@H]2O[C@H](CO)[C@@H](O)[C@H]2O)n1 [Tz, 2-β-D-ribofuranosylthiazole-4-carboxamide]
Ki (TfIMPDH [1]): 50000 ± 10000 µM

Molecule: CC(=O)c1ccc[n+]([C@@H]2O[C@H](COP(=O)([O-])OP(=O)(O)OC[C@H]3O[C@@H](n4cnc5c(N)ncnc54)[C@H](O)[C@@H]3O)[C@@H](O)[C@H]2O)c1 [APAD^+, 3-acetylpyridine adenine dinucleotide]
D2Okcat (solvent deuterium isotope effect on kcat) (CpIMPDH [2]): 3.3 and 3.3 ± 0.1 | Km (CpIMPDH [2]; read-out: KM dinucleotide, pH 8.0, 25 °C, APAD^+ at saturating IMP (500 μM)): 190 ± 9 µM

Molecule: Nc1nc2c(ncn2[C@@H]2O[C@H](COP(=O)(O)O)[C@@H](O)[C@H]2O)c(=O)[nH]1 [GMP, guanosine monophosphate]
Kd (CpIMPDH [3]): 4.8 ± 0.6 µM

Molecule: Nc1ncnc2c1ncn2[C@@H]1O[C@H](COP(=O)(O)OP(=O)(O)O)[C@@H](O)[C@H]1O [ADP, adenosine-5′-diphosphate]
Ki (TfIMPDH [1]): 31000 ± 2000 µM | Ki (CpIMPDH [11]): 42000 ± 6000 µM

B1: CpIMPDH (Cryptosporidium parvum) (protein)
chain: MGTKNIGKGLTFEDILLVPNYSEVLPREVSLETKLTKNVSLKIPLISSAMDTVTEHLMAVGMARLGGIGIIHKNMDMESQVNEVLKVKNWISNLEKNESTPDQNLDKESTDGKDTKSNNNIDAYSNENLDNKGRLRVGAAIGVNEIERAKLLVEAGVDVIVLDSAHGHSLNIIRTLKEIKSKMNIDVIVGNVVTEEATKELIENGADGIKVGIGPGSICTTRIVAGVGVPQITAIEKCSSVASKFGIPIIADGGIRYSGDIGKALAVGASSVMIGSILAGTEESPGEKELIGDTVYKYYRGMGSVGAMKSGSGDRYFQEKRPENKMVPEGIEGRVKYKGEMEGVVYQLVGGLRSCMGYLGSASIEELWKKSSYVEITTSGLRESHVHDVEIVKEVMNYSK
Km [12]: 40 µM
